# From ChEMBL document CHEMBL1147526, “Sulfonyl-phenyl-ureido benzamidines; a novel structural class of potent antimalarial agents” (Bioorg Med Chem Lett, 2004)
# Tested on: Plasmodium falciparum
# Assay: In vitro antimalarial activity against Plasmodium falciparum Dd2
# Format: functional, organism-based
# Outline: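 P. falciparum Dd2 grown in RPMI 1640 with 10% heat-treated human serum and 3 mg/l gentamycin, 0.3% parasitaemia, 2.5% haematocrit; compounds 0.3 to 100 μM. After 48 h, [8-³H]hypoxanthine added and incubated a further 18 h. Cells filtered, washed, and incorporated radioactivity counted by scintillation to give IC50.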
row,SMILES,IC50
1,CCCCNS(=O)(=O)c1ccc(NC(=O)Nc2cccc(C(=N)N)c2)cc1,3900 nM
2,N=C(N)c1cccc(NC(=O)Nc2ccc(S(=O)(=O)Nc3ccccc3)cc2)c1,9000 nM
3,N=C(N)c1cccc(NC(=O)Nc2ccc(S(=O)(=O)Nc3ccc4ccccc4c3)cc2)c1,8200 nM
4,N=C(N)c1cccc(NC(=O)Nc2ccc(S(N)(=O)=O)cc2)c1,> 4900 nM
5,N=C(N)c1cccc(NC(=O)Nc2ccc(S(=O)(=O)NCc3ccc(F)c(F)c3)cc2)c1,1110 nM
6,CNS(=O)(=O)c1ccc(NC(=O)Nc2cccc(C(=N)N)c2)cc1,3000 nM
7,N=C(N)c1cccc(NC(=O)Nc2cccc(S(=O)(=O)NCc3ccccc3)c2)c1,6200 nM
8,N=C(N)c1cccc(NC(=O)Nc2ccc(S(=O)(=O)NCc3ccc(F)cc3F)cc2)c1,1110 nM
9,N=C(N)c1cccc(NC(=O)Nc2ccc(S(=O)(=O)NCc3cc(F)c(F)cc3F)cc2)c1,1800 nM
10,N=C(N)c1cccc(NC(=O)Nc2ccc(S(=O)(=O)NCCN3CCOCC3)cc2)c1,> 2500 nM
11,N=C(N)c1ccc(NC(=O)Nc2cccc(S(=O)(=O)NCc3ccc(S(N)(=O)=O)cc3)c2)cc1,> 2500 nM
12,N=C(N)c1cccc(NC(=O)Nc2ccc(S(=O)(=O)Nc3cccc4ccccc34)cc2)c1,17000 nM

# Compounds with a lower IC50, results first:
row,IC50,SMILES
1,410 nM,N=C(N)c1ccc(NC(=O)Nc2cccc(S(=O)(=O)NCc3ccccc3)c2)cc1
2,17 nM,N=C(N)c1cccc(NC(=O)Nc2ccc(S(=O)(=O)NCc3c(F)ccc(F)c3F)cc2)c1
3,190 nM,N=C(N)c1ccc(NC(=O)Nc2cccc(S(=O)(=O)NCc3c(F)ccc(F)c3F)c2)cc1
4,210 nM,N=C(N)c1ccc(NC(=O)Nc2ccc(S(=O)(=O)NCc3c(F)ccc(F)c3F)cc2)cc1
5,620 nM,N=C(N)c1cccc(NC(=O)Nc2ccc(S(=O)(=O)NCc3ccccc3F)cc2)c1
6,610 nM,N=C(N)c1cccc(NC(=O)Nc2ccc(S(=O)(=O)N3CCc4ccccc4C3)cc2)c1
7,400 nM,N=C(N)c1ccc(NC(=O)Nc2ccc(S(=O)(=O)NCc3ccccc3)cc2)cc1
8,980 nM,N=C(N)c1cccc(NC(=O)Nc2cccc(S(=O)(=O)NCc3ccc(S(N)(=O)=O)cc3)c2)c1
9,450 nM,N=C(N)c1cccc(NC(=O)Nc2ccc(S(=O)(=O)NCc3ccccc3)cc2)c1
10,90 nM,N=C(N)c1ccc(NC(=O)Nc2ccc(S(=O)(=O)NCc3ccc(S(N)(=O)=O)cc3)cc2)cc1
11,250 nM,N=C(N)c1cccc(NC(=O)Nc2cccc(S(=O)(=O)NCc3c(F)ccc(F)c3F)c2)c1
12,7 nM,N=C(N)c1cccc(NC(=O)Nc2ccc(S(=O)(=O)NCc3ccc(S(N)(=O)=O)cc3)cc2)c1
13,500 nM,N=C(N)c1cccc(NC(=O)Nc2ccc(S(=O)(=O)NCc3cccc(F)c3)cc2)c1
14,890 nM,N=C(N)c1cccc(NC(=O)Nc2ccc(S(=O)(=O)NCCO)cc2)c1
15,320 nM,N=C(N)c1cccc(NC(=O)Nc2ccc(S(=O)(=O)NCc3ccc(F)cc3)cc2)c1
16,5 nM,N=C(N)c1cccc(NC(=O)Nc2cccc(C(=N)N)c2)c1 [AMICARBALIDE]
